Converted amounts (≈) assume the structure as drawn. The source made the active and inactive calls. The calls are words filed in the database; no cut-off is given here.
Legend:
Salmonella enteritidis = assay: Antimicrobial activity against Salmonella enteritidis ATCC 13076 assessed as diameter of the inhibition zone after 24 hrs by paper disk agar diffusion method; assay type: functional, Salmonella enterica subsp. enterica serovar Enteritidis
In short: (§1)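 Overnight cultures were spread on agar: tryptone soy agar for Listeria, azide dextrose agar for Enterococcus, and nutrient agar for the other bacteria. 6.4 mm paper disks each received 300 µg of substance in 15 µL DMSO. Plates were incubated at 37 °C for 24 h and the inhibition-zone diameter measured. Chloramphenicol served as control. At least three replicates were run.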

Aspergillus niger = assay: Antimicrobial activity against Aspergillus niger ATCC 16404 assessed as diameter of the inhibition zone after 48 hrs by paper disk agar diffusion method; assay type: functional
In short: (§2)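 Fungal disk diffusion: overnight cultures were spread on potato dextrose agar. 6.4 mm paper disks each carried 300 µg of substance in 15 µL DMSO. Plates were incubated at 25 °C for 48 h and the inhibition-zone diameter read. Actidione was the control for A. niger and chloramphenicol for C. albicans. At least three replicates were run.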

Bacillus subtilis [1] = assay: Antimicrobial activity against Bacillus subtilis ATCC 6633 assessed as diameter of the inhibition zone after 24 hrs by paper disk agar diffusion method; assay type: functional; in short: as §1
Candida albicans = assay: Antimicrobial activity against Candida albicans ATCC 10231 assessed as diameter of the inhibition zone after 48 hrs by paper disk agar diffusion method; assay type: functional; in short: as §2
Staphylococcus aureus [2] = assay: Antimicrobial activity against Staphylococcus aureus ATCC 25923 assessed as diameter of the inhibition zone after 24 hrs by paper disk agar diffusion method; assay type: functional; in short: as §1
Bacillus cereus [3] = assay: Antimicrobial activity against Bacillus cereus ATCC 11778 after 16 to 20 hrs by broth dilution method; assay type: functional; settings: for MIC: Bacillus cereus, ATCC 11778
In short: (§3)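 Dilution method used overnight cultures and serial compound dilutions from 500 down to 1.95 µg/mL, with chloramphenicol from 50 to 0.195 µg/mL. Incubation was at 35 °C for 16–20 h, and MIC and MLC were determined. At least three replicates were run. Only compounds giving disk inhibition diameters of 11 mm or more were tested.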

Pseudomonas aeruginosa = assay: Antimicrobial activity against Pseudomonas aeruginosa ATCC 27853 assessed as diameter of the inhibition zone after 24 hrs by paper disk agar diffusion method; assay type: functional; in short: as §1
Enterococcus faecalis [4] = assay: Antimicrobial activity against Enterococcus faecalis ATCC 29212 after 16 to 20 hrs by broth dilution method; assay type: functional; settings: for MIC: Enterococcus faecalis, ATCC 29212; in short: as §3
Listeria monocytogenes [5] = assay: Antimicrobial activity against Listeria monocytogenes ATCC 7644 assessed as diameter of the inhibition zone after 24 hrs by paper disk agar diffusion method; assay type: functional; in short: as §1
Bacillus cereus [6] = assay: Antimicrobial activity against Bacillus cereus ATCC 11778 assessed as diameter of the inhibition zone after 24 hrs by paper disk agar diffusion method; assay type: functional; in short: as §1
Escherichia coli = assay: Antimicrobial activity against Escherichia coli ATCC 8739 assessed as diameter of the inhibition zone after 24 hrs by paper disk agar diffusion method; assay type: functional; in short: as §1
Bacillus subtilis [7] = assay: Antimicrobial activity against Bacillus subtilis ATCC 6633 after 16 to 20 hrs by broth dilution method; assay type: functional; settings: for MIC: Bacillus subtilis, ATCC 6633; in short: as §3
Listeria monocytogenes [8] = assay: Antimicrobial activity against Listeria monocytogenes ATCC 7644 after 16 to 20 hrs by broth dilution method; assay type: functional; settings: for MIC: Listeria monocytogenes, ATCC 7644; in short: as §3
Bacillus cereus [9] = assay: Antimicrobial activity against Bacillus cereus ATCC 11778 after 1 year; assay type: functional, organism-based
Enterococcus faecalis [10] = assay: Antimicrobial activity against Enterococcus faecalis ATCC 29212 assessed as diameter of the inhibition zone after 24 hrs by paper disk agar diffusion method; assay type: functional; in short: as §1
Pyricularia oryzae = assay: Antimicrobial activity against Pyricularia oryzae DSMZ 62938 assessed as diameter of the inhibition zone after 48 hrs by paper disk agar diffusion method; assay type: functional
In short: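 Overnight culture spread on potato dextrose agar; 6.4 mm paper disks loaded with compound dissolved in DMSO. […] served as the reference control. Plates incubated at 25 °C for 48 h, then the diameter of the inhibition zone was measured in mm. At least three replicates.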

[11] = Cytotoxicity against human peripheral blood lymphocytes assessed as mitotic index at 100 ug/mL; settings: pbl
In short: (§4)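 Heparinized whole blood from healthy donors was cultured in Ham's F-10 with 15% fetal calf serum, phytohemagglutinin, L-glutamine, streptomycin and penicillin. Compounds at 10 or 100 µg/mL were added after 24 h and culture continued to 48 h. Colcemid (0.5 µg/mL final) was present for the last 3 h. Mitotic index was scored on metaphase spreads at 500×. 2% H2O2 was the positive control.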

[12] = Cytotoxicity against human peripheral blood lymphocytes assessed as mitotic index at 10 ug/mL; settings: pbl; in short: as §4
Staphylococcus aureus [13] = assay: Antimicrobial activity against Staphylococcus aureus ATCC 25923 after 16 to 20 hrs by broth dilution method; assay type: functional; settings: for MIC: Staphylococcus aureus, ATCC 25923; in short: as §3

| SMILES | inhibition zone (IZ) (Salmonella enteritidis) | inhibition zone (IZ) (Aspergillus niger) | inhibition zone (IZ) (Bacillus subtilis [1]) | inhibition zone (IZ) (Candida albicans) | inhibition zone (IZ) (Staphylococcus aureus [2]) | MLC (Bacillus cereus [3]) | MIC (Bacillus cereus [3]) | inhibition zone (IZ) (Pseudomonas aeruginosa) | MLC (Enterococcus faecalis [4]) | MIC (Enterococcus faecalis [4]) | inhibition zone (IZ) (Listeria monocytogenes [5]) | inhibition zone (IZ) (Bacillus cereus [6]) | inhibition zone (IZ) (Escherichia coli) | MLC (Bacillus subtilis [7]) | MIC (Bacillus subtilis [7]) | MLC (Listeria monocytogenes [8]) | MIC (Listeria monocytogenes [8]) | inhibition zone (IZ) (Enterococcus faecalis [10]) | inhibition zone (IZ) (Pyricularia oryzae) | MIC (Staphylococcus aureus [13]) | also measured |
| --- | --- | --- | --- | --- | --- | --- | --- | --- | --- | --- | --- | --- | --- | --- | --- | --- | --- | --- | --- | --- | --- |
| CCCCCCCCCCCCO[C@H]1C[C@H](O)[C@@H](O)[C@H](C)O1 | <6.4 mm | <6.4 mm | 25 mm | <6.4 mm | 9 mm | 7.8 µg/mL (≈ 24.6 µM) | 7.8 µg/mL (≈ 24.6 µM) | <6.4 mm | >250 µg/mL | 15.6 µg/mL (≈ 49.3 µM) | 12 mm | 27 mm | <6.4 mm | 15.6 µg/mL (≈ 49.3 µM) | 7.8 µg/mL (≈ 24.6 µM) | 62.5 µg/mL (≈ 197 µM) | 31.3 µg/mL (≈ 98.9 µM) | 13 mm | <6.4 mm | – | Activity (Bacillus cereus [9]): Active |
| CCCCCCCCO[C@@H]1C[C@@H](O)[C@H](O)[C@@H](CO)O1 | <6.4 mm | <6.4 mm | <6.4 mm | <6.4 mm | <6.4 mm | – | – | <6.4 mm | – | – | <6.4 mm | <6.4 mm | <6.4 mm | – | – | – | – | <6.4 mm | <6.4 mm | – | Activity [11]: 3; Activity [12]: 10.75 |
| CCCCCCCCO[C@@H]1C[C@H](O)[C@@H](O)[C@H](C)O1 | <6.4 mm | <6.4 mm | 10 mm | 11 mm | 12 mm | – | > 500 µg/mL | 9 mm | – | – | 10 mm | 12 mm | 9 mm | – | > 500 µg/mL | – | > 500 µg/mL | 9 mm | <6.4 mm | > 500 µg/mL | – |
| CCCCCCCCCCCCO[C@@H]1C[C@@H](O)[C@H](O)[C@@H](CO)O1 | <6.4 mm | <6.4 mm | 9 mm | 9 mm | <6.4 mm | – | – | <6.4 mm | – | – | 10 mm | <6.4 mm | <6.4 mm | – | – | – | – | <6.4 mm | <6.4 mm | – | Activity [11]: 7.75; Activity [12]: 13.5 |
| CCCCCCCCO[C@H]1C[C@H](O)[C@@H](O)[C@H](C)O1 | <6.4 mm | <6.4 mm | 12 mm | 10 mm | 11 mm | 500 µg/mL (≈ 1920 µM) | 250 µg/mL (≈ 960 µM) | 8 mm | – | – | 10 mm | 12 mm | 8 mm | >500 µg/mL | 250 µg/mL (≈ 960 µM) | – | – | 10 mm | 13 mm | 500 µg/mL (≈ 1920 µM) | MLC (Staphylococcus aureus [13]): 500 µg/mL (≈ 1920 µM) |
| CCCCCCCCCCCCO[C@@H]1C[C@H](O)[C@@H](O)[C@H](C)O1 | <6.4 mm | <6.4 mm | <6.4 mm | <6.4 mm | <6.4 mm | – | – | <6.4 mm | – | – | <6.4 mm | <6.4 mm | <6.4 mm | – | – | – | – | <6.4 mm | <6.4 mm | – | – |
| O=C(N[C@H](CO)[C@H](O)c1ccc([N+](=O)[O-])cc1)C(Cl)Cl [CHLORAMPHENICOL] | – | – | – | – | – | 12.5 µg/mL (≈ 38.7 µM) | 6.3 µg/mL (≈ 19.5 µM) | – | >50 µg/mL | 6.3 µg/mL (≈ 19.5 µM) | – | – | – | >50 µg/mL | 3.1 µg/mL (≈ 9.59 µM) | >50 µg/mL | 6.3 µg/mL (≈ 19.5 µM) | – | – | 6.3 µg/mL (≈ 19.5 µM) | MLC (Staphylococcus aureus [13]): >50 µg/mL |
| CCCCCCCCO[C@H]1C[C@@H](O)[C@H](O)[C@@H](CO)O1 | <6.4 mm | <6.4 mm | 12 mm | <6.4 mm | <6.4 mm | – | > 500 µg/mL | <6.4 mm | >500 µg/mL | 31.3 µg/mL (≈ 113 µM) | <6.4 mm | 11 mm | <6.4 mm | – | > 500 µg/mL | – | – | 14 mm | <6.4 mm | – | – |
| CCCCCCCCCCCCO[C@H]1C[C@@H](O)[C@H](O)[C@@H](CO)O1 | <6.4 mm | <6.4 mm | 10 mm | 10 mm | <6.4 mm | – | > 500 µg/mL | <6.4 mm | >500 µg/mL | 31.3 µg/mL (≈ 94.1 µM) | <6.4 mm | 10 mm | <6.4 mm | – | > 500 µg/mL | >500 µg/mL | 250 µg/mL (≈ 752 µM) | 17 mm | <6.4 mm | > 500 µg/mL | Activity [11]: 6.75; Activity [12]: 13.5 |

— ChEMBL document CHEMBL1157142, “Alkyl deoxy-arabino-hexopyranosides: synthesis, surface properties, and biological activities” (Bioorg Med Chem, 2008)
